Assays:
Hepatocyte = test: Metabolic stability in cryopreserved human hepatocytes after 90 mins by radio-TLC assay; format: ADME, cell-based; details: 1.5 h
Procedure, shortened: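 Cryopreserved female human hepatocytes were thawed and resuspended in modified Krebs-Henseleit buffer, and the radiotracer in buffer was added to cell wells. Incubation was at 37 °C, 5% CO2. Aliquots taken at 5–120 min went into MeOH (2 volumes), were vortexed and centrifuged at 10,000 G for 5 min. Supernatant was run on silica TLC (10% EtOH/EtOAc) and read by radio-TLC scan. Viability was checked by Trypan Blue.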

Mus musculus [1] = test: Biodistribution in tumor of EGFR negative-MDA-MB-435 cells-xenografted tumor-bearing nude SCID mouse at 1 to 2 MBq, iv after 1 to 3 hrs postinjection; details: in vivo
Bone [2] = test: Biodistribution in tumor-bearing nude SCID mouse bone at 1 to 2 MBq, iv after 3 hrs postinjection; format: ADME, organism-based, Bone element; details: in vivo
Procedure, shortened: (§1)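 Nude SCID mice bearing subcutaneous MDA-MB-468 flank xenografts (about 1 million cells), with MDA-MB-435 (about 1 million cells) implanted in the shoulder in some cohorts. Under isoflurane, 1–2 MBq radiotracer in saline was given by tail-vein injection. Mice (n = 4 per time point) were euthanized 1–3 h post injection. Blood, tumor and tissues were weighed and counted, giving decay-corrected %ID/g.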

Mus musculus [3] = test: Biodistribution in tumor of 1 mg/kg PD153035 pretreated EGFR positive-MDA-MB-468 cells-xenografted tumor-bearing nude SCID mouse 1 to 2 MBq, iv after 1 hr relative to control; format: ADME, organism-based, Neoplasm; design: dose 1 mg/kg, route intravenous; details: in vivo
Procedure, shortened: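 A blocking arm received PD153035 1 mg/kg iv one hour before tail-vein injection of 1–2 MBq radiotracer in saline under isoflurane, compared with a control group. Nude SCID mice bore MDA-MB-468 flank xenografts (n = 4 per time point). Tumor was excised, weighed and counted, giving decay-corrected %ID/g.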

Mus musculus [4] = test: Biodistribution in tumor of EGFR negative-MDA-MB-435 cells-xenografted tumor-bearing nude SCID mouse at 1 to 2 MBq, iv after 1 hr postinjection; format: ADME, organism-based, Neoplasm; details: in vivo; procedure, shortened: as §1
Bone [5] = test: Biodistribution in tumor-bearing nude SCID mouse bone at 1 to 2 MBq, iv after 1 hr postinjection; format: ADME, organism-based, Bone element; details: in vivo; procedure, shortened: as §1
Mus musculus [6] = test: Biodistribution in tumor of EGFR positive-MDA-MB-468 cells-xenografted tumor-bearing nude SCID mouse at 1 to 2 MBq, iv after 1 hr postinjection; format: ADME, organism-based, Neoplasm; details: in vivo; procedure, shortened: as §1
Mus musculus [7] = test: Biodistribution in tumor of EGFR positive-MDA-MB-468 cells-xenografted tumor-bearing nude SCID mouse at 1 to 2 MBq, iv after 1 to 3 hrs postinjection; details: in vivo
Bone [8] = test: Biodistribution in tumor-bearing nude SCID mouse bone at 1 to 2 MBq, iv after 2 hrs postinjection; format: ADME, organism-based, Bone element; details: in vivo; procedure, shortened: as §1

SMILES | Stability (Hepatocyte) | Drug uptake (Mus musculus [1]) | Drug uptake (Bone [2]) | Drug uptake (Mus musculus [3]) | Drug uptake (Mus musculus [4]) | Drug uptake (Bone [5]) | Drug uptake (Mus musculus [6]) | Drug uptake (Mus musculus [7]) | Drug uptake (Bone [8])
CCOc1cc2ncnc(Nc3cccc([18F])c3)c2cc1OCC | Stable | – | – | – | – | – | – | – | –
COc1cc2ncnc(Nc3ccccc3[18F])c2cc1OC | Stable | < 0.6% | 2% | Active | < 0.6% | 2% | < 0.6% | < 0.6% | –
CCOc1cc2ncnc(Nc3ccccc3[18F])c2cc1OCC | Stable | < 0.6% | 2% | – | < 0.6% | 2% | < 0.6% | < 0.6% | –
CCOc1cc2ncnc(Nc3ccc([18F])cc3)c2cc1OCC | Unstable | < 0.6% | – | – | < 0.6% | 5% | < 0.6% | < 0.6% | 5%

Second part, the compound after the results:

Stability (Hepatocyte) | Drug uptake (Mus musculus [1]) | Drug uptake (Bone [2]) | Drug uptake (Mus musculus [3]) | Drug uptake (Mus musculus [4]) | Drug uptake (Bone [5]) | Drug uptake (Mus musculus [6]) | Drug uptake (Mus musculus [7]) | Drug uptake (Bone [8]) | SMILES
Stable | – | – | – | – | – | – | – | – | COc1cc2ncnc(Nc3cccc([18F])c3)c2cc1OC
Unstable | < 0.6% | – | – | < 0.6% | 5% | < 0.6% | < 0.6% | 5% | COc1cc2ncnc(Nc3ccc([18F])cc3)c2cc1OC

From ChEMBL document CHEMBL1772994, “Metabolic stability of 6,7-dialkoxy-4-(2-, 3- and 4-[18F]fluoroanilino)quinazolines, potential EGFR imaging probes” (Bioorg Med Chem, 2011)
